Bioassay records: PubChem, Johns Hopkins Ion Channel Center
The list is not random: actives were taken first. Their share in the collection is about 3.5%.
MrgX1 allo act: allosterically activates human MrgX1 receptor signaling. B-score at 10 µM. MrgX1-HEK293, Fluo-4 calcium flux, FDSS; hits give high values. AID 588675. Q96LB2. 310,000 tested, 0.63% active;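 active means plate-corrected calcium response at least 3 library SD above typical, normal starting fluorescence, not activating the receptor alone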;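 further: compound read alongside a low EC10 to EC30 dose of BAM8-22 agonist; peak minus trough fluorescence over baseline measured at the second addition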
Target sequence (Q96LB2 whole entry, looked up): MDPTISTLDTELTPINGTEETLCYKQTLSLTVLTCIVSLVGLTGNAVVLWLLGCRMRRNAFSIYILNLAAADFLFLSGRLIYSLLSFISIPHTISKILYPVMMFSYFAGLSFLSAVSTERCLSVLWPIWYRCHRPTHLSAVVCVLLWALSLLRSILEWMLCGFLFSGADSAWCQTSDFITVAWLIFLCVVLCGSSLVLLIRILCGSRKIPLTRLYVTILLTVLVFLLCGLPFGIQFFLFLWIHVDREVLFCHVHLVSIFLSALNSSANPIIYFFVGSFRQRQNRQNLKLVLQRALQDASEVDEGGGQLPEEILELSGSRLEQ
RGS4 act: potentiators or activators of RGS4. HEK293 M3R/inducible RGS4, carbachol calcium flux Fluo4; hits give low values. B-score at 10 µM. 310,000 tested, 0.92% active;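 active means B-score of the integrated calcium signal more than 4 SD below the library mean, with starting fluorescence not abnormally high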;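 further: negative B-score means reduced calcium response which marks RGS4 activation or potentiation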
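Reagent: ECmax carbachol challenge; Test system: M3R-expressing HEK293 line, RGS4 induced by doxycycline; Schedule: overnight RGS4 induction, 30 min dye load 37 °C, 20 min compound RT; Detection: calcium dye Fluo4 fluorescence; Read-out: Agonist-evoked peak-minus-minimum fluorescence over baseline, integrated ratio, B score.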
MrgX1 antag: antagonists of human MrgX1 receptor. 310,000 tested, 1.3% active. Q96LB2. AID 588676. B-score at 10 µM. MRGX1-HEK293 calcium flux, Fluo-4, BAM8-22 antagonism; hits give low values;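 active means calcium-response B-score plate-corrected more than 3 library SD below zero, starting fluorescence within 5 deviations, no agonist response on first addition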;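 further: peak minus trough fluorescence over baseline after final BAM8-22 challenge near maximal dose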
MrgX1 ag: agonists of human MrgX1 receptor. MrgX1-HEK293 cells, Fluo-4 calcium fluorescence, agonist mode; hits give high values. B-score at 10 µM. 310,000 tested, 0.44% active. Q96LB2;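 active means calcium response B-score plate-corrected fluorescence ratio at least 3 library SD, with starting fluorescence B-score inside 5 SD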
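System – MrgX1-expressing HEK293 cells · Incubation – cells plated overnight, dye loaded 0.5 h 37 °C, 0.5 h room temperature · Technique – kinetic Fluo-4 NW fluorescence of intracellular calcium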
RGS4 inh: inhibitors of human RGS4; HEK293 M3R/RGS4 inducible, Fluo-4 calcium flux; hits give high values; triggered by carbachol at its EC20; B-score at 10 µM; 310,000 tested, 0.45% active; AID 463165;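 active means B-score, a plate-corrected calcium signal, over three deviations above library mean, with baseline fluorescence within five deviations of library mean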;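 further: RGS4 expression induced by doxycycline in cells with stable M3 receptor; B-score is computed from the integrated fluorescence ratio over baseline after carbachol; higher B-score means a larger calcium signal and so more RGS4 inhibition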
Target sequence (P49798 whole entry, looked up): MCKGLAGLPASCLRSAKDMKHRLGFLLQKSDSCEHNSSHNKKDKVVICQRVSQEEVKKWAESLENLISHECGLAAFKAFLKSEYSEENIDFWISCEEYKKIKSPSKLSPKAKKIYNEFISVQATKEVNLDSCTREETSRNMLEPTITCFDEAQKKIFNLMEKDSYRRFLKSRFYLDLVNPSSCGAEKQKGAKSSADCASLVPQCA
RGS4 activ val: RGS4 activation, validation assay | 1,100 tested, 89% active | inhibition, % at 10 µM | HEK293 M3R/RGS4 inducible, carbachol calcium flux Fluo4 | shares compounds with RGS4 act;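 active means inhibition above 3 SD of the buffer control wells, cut at about 41% in these data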;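 further: signal is the integrated peak-minus-minimum Fluo4 fluorescence over baseline ratio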
M3R Ca counter: activity in cells without induced RGS4 expression; shares compounds with RGS4 act; HEK293 M3R non-induced RGS4, Fluo4 calcium flux; after carbachol challenge at its EC90; inhibition, % at 10 µM; 1,100 tested, 82% active; AID 602283;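 active means inhibition exceeding 3 SD of buffer-only control wells, cut at about 26% in these data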;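 further: percent drop in integrated peak-minus-baseline over baseline Fluo4 ratio after carbachol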
* hit, by the source's call; i = inactive; x = not tested or not shown.

SMILES | MrgX1 allo act | RGS4 act | MrgX1 antag | MrgX1 ag | RGS4 inh | RGS4 activ val | M3R Ca counter
CC(C)c1ccc(CN2CCC(Oc3ccc(C(=O)N4CCCC4)cc3)CC2)cc1 | i | -9.1* | i | i | i | 92* | 63*
CCN(c1ccc(OC)cc1)S(=O)(=O)c1nnc(NC(=O)c2ccccc2Cl)s1 | i | i | i | i | i | x | x
CCOc1ccc(CN(C)c2nc(-c3cccnc3)nc3ccccc23)cc1OC | i | -9.2* | i | i | i | 76* | 43*
Oc1ccccc1-c1nc(NC2CCCC2)c2ccccc2n1 | i | -7.8* | i | i | i | 74* | 59*
Cc1ccc(-c2onc(C)c2C)cc1S(=O)(=O)N1CCOc2ccccc21 | i | -8.1* | i | i | i | 73* | 84*
COc1ccccc1/C=N/OCc1ccc(C#N)cc1 | i | i | i | i | i | x | x
O=C(CCC(=O)OCC(=O)c1cccc([N+](=O)[O-])c1)Nc1cccc(Cl)c1Cl | i | i | i | i | i | x | x
O=S(=O)(Nc1nc2ccccc2[nH]1)c1ccc(Cl)cc1 | i | -9.4* | i | i | i | 92* | 90*
O=C(O)CNC(=O)c1ccc(NC(=O)/C(=C/c2cccc([N+](=O)[O-])c2)NC(=O)c2ccco2)cc1 | i | i | i | i | i | x | x
Cc1ncc(CO)c2c1Oc1nc(-c3ccccc3)nc(SCC(=O)N3CCCCC3)c1C2 | i | -7.8* | i | i | i | 76* | 40*
O=C(Cc1ccsc1)NCc1ccccc1F | i | i | i | i | i | x | x
COc1cc(NC(=O)Cc2cccs2)cc(OC)c1 | i | i | i | i | i | x | x
COc1cc(/C=C2\COC/C(=C\c3ccc(O)c(OC)c3)C2=O)ccc1O | i | i | i | i | i | x | x
O=C(Nc1ccccc1C(=O)O)c1cc(S(=O)(=O)N2CCCCCC2)ccc1Cl | i | -8.4* | i | i | i | 0 | 0
CNCC/C=C1/c2ccccc2CSc2ccccc21 | i | -8.6* | i | i | i | 92* | 86*
Cc1ccccc1Sc1c(C#N)c(-c2ccccc2)nn1C | i | -8.3* | i | i | i | 88* | 58*
CCCOc1ccc(C(=O)N/N=C/c2c[nH]c3ccc(Br)cc23)cc1 | i | i | i | i | i | x | x
CCC(C)NCCOc1ccc(C(C)(C)c2ccccc2)cc1 (stereo unspecified) | i | -7.8* | i | i | i | 79* | 34*
CCN(CC)S(=O)(=O)c1ccc(N2CCc3ccccc3C2)nc1 | i | -10* | i | i | i | 60* | 84*
Cn1c2ccc(F)cc2c2nnc(SCCN3CCCCC3)nc21 | x | i | x | x | i | x | x
Cc1nn(-c2ccccc2)c(C)c1NC(=O)COC(=O)c1ccc(O)cc1O | i | -10* | i | i | i | 52* | 0
N#CC(c1ccc(O)cc1)c1ncc(C(F)(F)F)cc1Cl (stereo unspecified) | i | i | i | i | i | x | x
Cc1ccc(N(C)C(=O)c2cnn(-c3ccccc3)c2C)c(C)c1 | i | i | i | i | i | x | x
CC1CCN(c2ccc3c(c2)S(=O)(=O)c2ccccc2C3=O)CC1 | i | -8.2* | i | i | i | 68* | 65*
CCCCn1c2ccc(F)cc2c2nnc(SCCN3CCCCC3)nc21 | x | -7.8* | x | x | i | 84* | 35*
SMILES | MrgX1 allo act | RGS4 act | MrgX1 antag | MrgX1 ag | RGS4 inh | RGS4 activ val | M3R Ca counter
O=C(Cc1ccccc1)N1CCC(c2ccccc2)C1 (stereo unspecified) | i | i | i | i | i | x | x
Fc1cccc(-c2cc3nc4c(c(N5CCOCC5)n3n2)CCCC4)c1 | i | i | i | i | i | x | x
Cc1ccc(C(=O)N/N=C/c2ccoc2)cc1C | i | i | i | i | i | x | x
CCCCOc1ccc(C(=O)N(CC)CC(=O)NCc2cccs2)cc1 | i | i | i | i | i | x | x
Cc1ccc2oc(=O)c3cc(C(=O)NCCCN4CCc5ccccc5C4)sc3c2c1 | i | -7.7* | i | i | i | 51* | 84*
CCOC(=O)c1c(-c2ccccc2)csc1NC(=O)c1nn(CC)cc1Br | i | -7.6* | i | i | i | 80* | 0
S=c1[nH]nc(-c2ccc(Br)cc2)n1Cc1ccco1 | i | -8* | i | i | i | 93* | 78*
Cc1ccc(C2N(c3ccccc3)C(=S)N3CCCN23)cc1 (stereo unspecified) | i | -11* | i | i | i | 94* | 91*
COc1ccc(Cn2nnnc2C(c2ccc(N(C)C)cc2)N2CCC(C(N)=O)CC2)cc1 (stereo unspecified) | i | i | i | i | i | x | x
Cc1ccc2c(CN3CCN(Cc4ccc5c(c4)OCO5)CC3)cc(=O)oc2c1C | i | -8.7* | i | i | i | 0 | 0
CC(C)(C)c1csc(NC(=O)c2cccs2)n1 | i | -8.2* | i | i | i | 0 | 0
CCCc1nc(SCC(=O)c2ccccc2)c2c(=O)n(C)c(=O)n(C)c2n1 | i | -7.8* | i | i | i | 94* | 91*
CCCc1cc(C(=O)Nc2ccc(C(=O)c3ccccc3)cc2)n(C)n1 | i | i | i | i | i | x | x
Cc1nc(-c2noc(-c3ccccc3Cl)n2)c(C(F)(F)F)o1 | i | -8.6* | i | i | i | 0 | 0
CSCCC(NS(=O)(=O)c1ccccc1)C(=O)OCc1cc(=O)oc2cc(O)ccc12 (stereo unspecified) | i | i | i | i | i | x | x
CCN(C(=O)Cn1cnc2ccccc2c1=O)C1CCS(=O)(=O)C1 (stereo unspecified) | i | i | i | i | i | x | x
